Source: ChEMBL document CHEMBL3046278, “Design, synthesis and antifungal/insecticidal evaluation of novel cinnamide derivatives” (2011)

Test system: Cytospora mali
Test: Antifungal activity against Valsa mali assessed as inhibition of mycelium growth at 50 ug/ml relative to control
Type: functional
Method in brief: (§1)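 Mycelial growth inhibition on mycelial disks, compared with untreated control, using colony diameters: (control − treatment)/(control − disk diameter) × 100. Run twice, four replicates each.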

Row | SMILES | inhibition at 50 µg/mL
1 | Cc1ccc(/C(=C/C(=O)NCCc2ccc(O)cc2)c2ccnc(Cl)c2)c(C)c1 | 26%
2 | CC(C)(C)c1ccc(/C(=C/C(=O)NCCc2ccc(O)cc2)c2ccnc(Cl)c2)cc1 | -7.8%
3 | Cc1ccc(/C(=C/C(=O)NCCc2ccccc2)c2ccncc2)cc1 | 36%
4 | CCc1ccc(/C(=C/C(=O)NCCc2ccccc2)c2ccncc2)cc1 | 30%
5 | Cc1ccc(/C(=C/C(=O)NCCc2ccccc2)c2ccncc2)cc1C | 18%
6 | COc1ccc(CCNC(=O)/C=C(\c2ccncc2)c2ccc(C)c(C)c2)cc1OC | 68%

Test system: Botrytis cinerea
Test: Antifungal activity against Botryotinia fuckeliana assessed as inhibition of mycelium growth at 50 ug/ml relative to control
Type: functional
Method in brief: as §1

Row | SMILES | inhibition at 50 µg/mL
7 | Cc1ccc(/C(=C/C(=O)NCCc2ccc(O)cc2)c2ccnc(Cl)c2)c(C)c1 | 38%
8 | CC(C)(C)c1ccc(/C(=C/C(=O)NCCc2ccc(O)cc2)c2ccnc(Cl)c2)cc1 | 50%
9 | Cc1ccc(/C(=C/C(=O)NCCc2ccccc2)c2ccncc2)cc1 | 43%
10 | CCc1ccc(/C(=C/C(=O)NCCc2ccccc2)c2ccncc2)cc1 | 48%
11 | Cc1ccc(/C(=C/C(=O)NCCc2ccccc2)c2ccncc2)cc1C | 15%
12 | COc1ccc(CCNC(=O)/C=C(\c2ccncc2)c2ccc(C)c(C)c2)cc1OC | 52%

Test system: Colletotrichum lindemuthianum
Test: Antifungal activity against Colletotrichum lindemuthianum assessed as inhibition of mycelium growth at 50 ug/ml relative to control
Type: functional
Method in brief: as §1

Row | SMILES | inhibition at 50 µg/mL
13 | Cc1ccc(/C(=C/C(=O)NCCc2ccc(O)cc2)c2ccnc(Cl)c2)c(C)c1 | 21.6%
14 | CC(C)(C)c1ccc(/C(=C/C(=O)NCCc2ccc(O)cc2)c2ccnc(Cl)c2)cc1 | 39.5%
15 | Cc1ccc(/C(=C/C(=O)NCCc2ccccc2)c2ccncc2)cc1 | 32.8%
16 | CCc1ccc(/C(=C/C(=O)NCCc2ccccc2)c2ccncc2)cc1 | 37.3%
17 | Cc1ccc(/C(=C/C(=O)NCCc2ccccc2)c2ccncc2)cc1C | 17.2%
18 | COc1ccc(CCNC(=O)/C=C(\c2ccncc2)c2ccc(C)c(C)c2)cc1OC | 28.4%

Test system: Bursaphelenchus xylophilus
Test: Nematicidal activity against Bursaphelenchus xylophilus assessed as mortality at 200 mg/L after 48 hr relative to control
Type: functional
Method in brief: (§2)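 Compounds dissolved in acetone and diluted with distilled water to a 200 mg L-1 working solution. Distilled water served as blank, triplicate. Mortality counted at 24, 48 and 72 h, then corrected against the negative control with Abbott's formula.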

Row | SMILES | Activity
19 | Cc1ccc(/C(=C/C(=O)NCCc2ccc(O)cc2)c2ccnc(Cl)c2)c(C)c1 | 44.71%
20 | CC(C)(C)c1ccc(/C(=C/C(=O)NCCc2ccc(O)cc2)c2ccnc(Cl)c2)cc1 | 27.76%
21 | Cc1ccc(/C(=C/C(=O)NCCc2ccccc2)c2ccncc2)cc1 | 14.86%
22 | CCc1ccc(/C(=C/C(=O)NCCc2ccccc2)c2ccncc2)cc1 | 8.23%
23 | Cc1ccc(/C(=C/C(=O)NCCc2ccccc2)c2ccncc2)cc1C | 47.67%
24 | COc1ccc(CCNC(=O)/C=C(\c2ccncc2)c2ccc(C)c(C)c2)cc1OC | 16.33%

Test system: Bursaphelenchus xylophilus
Test: Nematicidal activity against Bursaphelenchus xylophilus assessed as mortality at 200 mg/L after 24 hr relative to control
Type: functional
Method in brief: as §2

Row | SMILES | Activity
25 | Cc1ccc(/C(=C/C(=O)NCCc2ccc(O)cc2)c2ccnc(Cl)c2)c(C)c1 | 12.22%
26 | CC(C)(C)c1ccc(/C(=C/C(=O)NCCc2ccc(O)cc2)c2ccnc(Cl)c2)cc1 | 21.17%
27 | Cc1ccc(/C(=C/C(=O)NCCc2ccccc2)c2ccncc2)cc1 | 9.34%
28 | CCc1ccc(/C(=C/C(=O)NCCc2ccccc2)c2ccncc2)cc1 | 7.56%
29 | Cc1ccc(/C(=C/C(=O)NCCc2ccccc2)c2ccncc2)cc1C | 28.7%
30 | COc1ccc(CCNC(=O)/C=C(\c2ccncc2)c2ccc(C)c(C)c2)cc1OC | 13.65%

Test system: Sclerotinia sclerotiorum
Test: Antifungal activity against Sclerotinia sclerotiorum assessed as inhibition of mycelium growth at 50 ug/ml relative to control
Type: functional
Method in brief: as §1

Row | SMILES | inhibition at 50 µg/mL
31 | Cc1ccc(/C(=C/C(=O)NCCc2ccc(O)cc2)c2ccnc(Cl)c2)c(C)c1 | 27%
32 | CC(C)(C)c1ccc(/C(=C/C(=O)NCCc2ccc(O)cc2)c2ccnc(Cl)c2)cc1 | 29%
33 | Cc1ccc(/C(=C/C(=O)NCCc2ccccc2)c2ccncc2)cc1 | 16%
34 | CCc1ccc(/C(=C/C(=O)NCCc2ccccc2)c2ccncc2)cc1 | 45%
35 | Cc1ccc(/C(=C/C(=O)NCCc2ccccc2)c2ccncc2)cc1C | 2.7%
36 | COc1ccc(CCNC(=O)/C=C(\c2ccncc2)c2ccc(C)c(C)c2)cc1OC | 11%

Test system: Phytophthora nicotianae
Test: Antifungal activity against Phytophthora parasitica assessed as inhibition of mycelium growth at 50 ug/ml relative to control
Type: functional
Method in brief: as §1

Row | SMILES | inhibition at 50 µg/mL
37 | Cc1ccc(/C(=C/C(=O)NCCc2ccc(O)cc2)c2ccnc(Cl)c2)c(C)c1 | -25%
38 | CC(C)(C)c1ccc(/C(=C/C(=O)NCCc2ccc(O)cc2)c2ccnc(Cl)c2)cc1 | -13.7%
39 | Cc1ccc(/C(=C/C(=O)NCCc2ccccc2)c2ccncc2)cc1 | -17.7%
40 | CCc1ccc(/C(=C/C(=O)NCCc2ccccc2)c2ccncc2)cc1 | 5.65%
41 | Cc1ccc(/C(=C/C(=O)NCCc2ccccc2)c2ccncc2)cc1C | -9.68%
42 | COc1ccc(CCNC(=O)/C=C(\c2ccncc2)c2ccc(C)c(C)c2)cc1OC | -14.5%

Test system: Bursaphelenchus xylophilus
Test: Nematicidal activity against Bursaphelenchus xylophilus assessed as mortality at 200 mg/L after 72 hr relative to control
Type: functional
Method in brief: as §2

Row | SMILES | Activity
43 | Cc1ccc(/C(=C/C(=O)NCCc2ccc(O)cc2)c2ccnc(Cl)c2)c(C)c1 | 54.16%
44 | CC(C)(C)c1ccc(/C(=C/C(=O)NCCc2ccc(O)cc2)c2ccnc(Cl)c2)cc1 | 31.44%
45 | Cc1ccc(/C(=C/C(=O)NCCc2ccccc2)c2ccncc2)cc1 | 18.11%
46 | CCc1ccc(/C(=C/C(=O)NCCc2ccccc2)c2ccncc2)cc1 | 8.71%
47 | Cc1ccc(/C(=C/C(=O)NCCc2ccccc2)c2ccncc2)cc1C | 49.07%
48 | COc1ccc(CCNC(=O)/C=C(\c2ccncc2)c2ccc(C)c(C)c2)cc1OC | 19.29%

Test system: Rhizoctonia solani
Test: Antifungal activity against Rhizoctonia solani assessed as inhibition of mycelium growth at 50 ug/ml relative to control
Type: functional
Method in brief: as §1

Row | SMILES | inhibition at 50 µg/mL
49 | Cc1ccc(/C(=C/C(=O)NCCc2ccc(O)cc2)c2ccnc(Cl)c2)c(C)c1 | 13.6%
50 | CC(C)(C)c1ccc(/C(=C/C(=O)NCCc2ccc(O)cc2)c2ccnc(Cl)c2)cc1 | 9.03%
51 | Cc1ccc(/C(=C/C(=O)NCCc2ccccc2)c2ccncc2)cc1 | 15.5%
52 | CCc1ccc(/C(=C/C(=O)NCCc2ccccc2)c2ccncc2)cc1 | 9.68%
53 | Cc1ccc(/C(=C/C(=O)NCCc2ccccc2)c2ccncc2)cc1C | 3.87%
54 | COc1ccc(CCNC(=O)/C=C(\c2ccncc2)c2ccc(C)c(C)c2)cc1OC | 5.81%
